Data set [1] is filed under the species Cavia porcellus. The experiment in a line: Effect on inactivation processes of guinea pig cardiac Na channels expressed in Xenopus oocytes was determined by measuring the increase in current integral in the presence of compound Vs control at 10 uM. In kind it is functional. In outline: (§1)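 Guinea pig heart RNA injected into defolliculated stage V–VI Xenopus oocytes; two-microelectrode voltage clamp at 21–23 °C with standard HEPES buffer perfusion, pH 7.5. Current integrated at the I–V peak (−10 mV) after the capacity transient settled. One test concentration (10 μM) per oocyte; percent change in integral calculated against that oocyte's control, reported ± SEM.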

For data set [2], the species on record is Oryctolagus cuniculus. Briefly: Antiarrhythmic activity was determined by measuring the concentration that produced a 20 ms increase in ERP; no effect at </= 3. The format is functional, organism-based. The note with it: Heart. In outline: (§2)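 Langendorff-perfused rabbit heart, equilibrated 45 min before control. ERP measured after 15 min exposure to each of five cumulative concentrations: single premature stimulus scanning diastole at twice threshold. Concentration giving a 20 ms ERP increase taken from the concentration–response curve; repeated-measures ANOVA, mean change ± SEM.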

The species named for data set [3] is Oryctolagus cuniculus. Briefly: Concentration which increased contractility by 20% in rabbit; Negative inotropic effect observed. The format is functional, organism-based. A digest of the protocol:
(§3)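 Langendorff-perfused rabbit heart, 45 min equilibration, then five cumulative concentrations with 15 min exposure each. Contractility read as dP/dt; the nanomolar concentration raising it by 20% was derived from the concentration–response curve. Repeated-measures ANOVA, mean change from control ± SEM.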

Data set [4] relates to Sodium channel protein type 5 subunit alpha (Cavia porcellus). Briefly: Inactivation process of guinea pig cardiac Na channels expressed in xenopus oocytes was determined by measuring increase in current integral in presence of compound versus control at 10 uM. The note with it: oocyte.
The species named for data set [5] is Oryctolagus cuniculus. The experiment in a line: Antiarrhythmic activity was determined by measuring the concentration that produced a 20 ms increase in ERP. In kind it is functional, Heart. A digest of the protocol: as §2
Data set [6] can be described thus: Effective concentration against Xenopus oocytes expressing human heart Na channel. As to conditions: oocyte. The format is functional, cell-based. A digest of the protocol:
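HH1 human cardiac Na channel cRNA in oocytes; perfusate Na 140 mM, 21–23 °C, integral taken at −20 mV. At least three concentrations, n ≥ 3 each, single concentration per oocyte. Pooled data gave the EC50 (nM producing 50% integral increase) by linear regression over the lower, non-blocking range.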

Data set [7] is filed under the species Oryctolagus cuniculus. The experiment in a line: Concentration which increased contractility by 20% in rabbit. The format is functional. A digest of the protocol: as §3
A short description of data set [8]: Effective concentration against Xenopus oocytes expressing guinea pig heart Na channel. In kind it is functional, cell-based, Cavia porcellus. As to conditions: oocyte. In outline:
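Guinea pig heart RNA in Xenopus oocytes, voltage clamp at 21–23 °C, integral taken at −10 mV. Three or more concentrations, n ≥ 3 each, one per oocyte. Pooled percent-change data plotted semilogarithmically; EC50 (nM giving 50% integral increase) obtained by linear regression over the range lacking significant current block.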

A short description of data set [9]: Inactivation processes of human heart Na channel expressed in Xenopus oocytes as increase in current at 10 uM. In kind it is functional, Oocyte. In outline:
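Oocytes injected with cRNA transcribed from human cardiac Na channel (HH1) cDNA. Two-microelectrode voltage clamp at 21–23 °C, perfusion buffer with Na raised to 140 mM. Current integrated at −20 mV after the capacity transient settled. Single 10 μM exposure per oocyte; percent change in integral versus control, ± SEM.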

The species named for data set [10] is Oryctolagus cuniculus. The experiment in a line: Concentration which increased contractility by 20% in rabbit; no effect. In kind it is functional, organism-based. In outline:
as §3

The species entered for data set [11] is Oryctolagus cuniculus. The experiment in a line: Concentration which increased contractility by 20% in rabbit; no effect at </=3 uM. In kind it is functional, organism-based. In outline: as §3
In data set [12] the test system is Oocyte. The experiment in a line: Inactivation of guinea pig cardiac Na channel expressed in Xenopus oocytes as increased current at 10 uM; insoluble. The format is functional, cell-based. As to conditions: Cavia porcellus. In outline:
as §1

From ChEMBL document CHEMBL1128429, “Synthesis and structure-activity relationships of 6-heterocyclic-substituted purines as inactivation modifiers of cardiac sodium channels” (J Med Chem, 1995) come the findings set out here.

Active and inactive are the calls of the source.

Take `OC(CN1CCN(C(c2ccccc2)c2ccccc2)CC1)Cn1cnc2c(-c3ccc4ccccc4c3)ncnc21` (stereo not drawn): the Change in [1] is reported as -66%.
As usually defined, the EC20 is the point of the concentration-response curve where the effect stands at 20%. For the molecule `O[C@H](CN1CCN(C(c2ccccc2)c2ccccc2)CC1)Cn1cnc2c(-n3cccc3)ncnc21`, the EC20 entry in data set [2] is “inactive”. In addition, in data set [3], the dP/dt entry is “inactive”. Further, in data set [4], the Change is 21%.
As a reminder, the EC50 is the concentration giving half of the maximal effect. Read a high EC50 as a need for much substance. `O[C@@H](CN1CCN(C(c2ccccc2)c2ccccc2)CC1)Cn1cnc(-n2cccc2)c2ncnc1-2`: the 20% effect concentration (EC20) in [5] worked out at 43 nM. Moreover, the EC50 in data set [6] stood at 290 nM; in data set [8] it was 85 nM. In addition, the dP/dt in data set [7] is recorded as 377 nM. Also, the Change in data set [4] worked out at 711%; in data set [9], 540%.
For the molecule `Cc1cn(-c2ncnc3c2ncn3CC(O)CN2CCN(C(c3ccccc3)c3ccccc3)CC2)cn1` (stereo not drawn), in [2], the EC20 entry is “inactive”. The Change in [4] is 126%. Besides, in data set [8], the EC50 is greater than 3000 nM.
`O[C@@H](CN1CCN(C(c2ccccc2)c2ccccc2)CC1)Cn1cnc(-c2ccccc2)c2ncnc1-2` returned an EC20 in data set [5] of 141 nM. Moreover, the 50% effective concentration (EC50) in data set [6] amounted to 1600 nM; in data set [8] it was 160 nM. In data set [7], this molecule had a dP/dt of 434 nM. Besides, the Change in data set [4] amounted to 378%; in [9], 201%.
Consider `Nc1ncnc2c1ncn2C[C@@H](O)CN1CCN(C(c2ccccc2)c2ccccc2)CC1`, for which the EC20 in data set [5] is on record as 109 nM. This molecule had a dP/dt in [7] of 89 nM. Further, the Change in data set [4] came to 139%. The molecule further registered an EC50 in [8] of 1040 nM.
Turning to `O[C@@H](CN1CCN(C(c2ccccc2)c2ccccc2)CC1)Cn1cnc2c(-c3ccccc3)ncnc21`, the EC20 in data set [5] is reported as 425 nM. The dP/dt result in [10] was “inactive”. The results for the EC50 in data set [6] and in [8] were 2000 nM and 526 nM, respectively. In addition, the Change in data set [4] is 413%; in data set [9] it was 128%.
For `OC(CN1CCN(C(c2ccccc2)c2ccccc2)CC1)Cn1cnc2c(-n3cccn3)ncnc21` (stereo not drawn), the EC20 in data set [5] is reported as 81 nM. Besides, the dP/dt in data set [7] is on record as 40 nM. The Change in data set [4] is 372%. Further, the EC50 in [8] came out at 158 nM.
In data set [5], `Cc1cnn(-c2ncnc3c2ncn3CC(O)CN2CCN(C(c3ccccc3)c3ccccc3)CC2)c1` (stereo not drawn) registered an EC20 of 216 nM. This molecule had a dP/dt in data set [7] of 300 nM. For the same molecule, in [4], the Change came to 868%. A half-maximal effect in [8] (EC50) was put at 585 nM.
Regarding `N#Cc1cc2c(OCC(O)CN3CCN(C(c4ccccc4)c4ccccc4)CC3)cccc2[nH]1` (stereo not drawn), the EC20 in [5] came out at 430 nM. The results for the EC50 in data set [6] and in data set [8] were 2310 nM and 1920 nM, respectively. Further, the dP/dt result in data set [11] was “inactive”. For the same molecule, the results for the Change in data set [4] and in data set [9] were 239% and 174%, respectively.
In [5], `OC(CN1CCN(C(c2ccccc2)c2ccccc2)CC1)Cn1cnc2cncnc21` (stereo not drawn) yielded an EC20 of 95 nM. For the same molecule, in [7], the dP/dt worked out at 110 nM. Moreover, the Change in data set [4] is reported as 288%. This molecule yielded an EC50 in [8] of 796 nM.
The molecule `OC(CN1CCN(C(c2ccccc2)c2ccccc2)CC1)Cn1cnc2c(-n3cncn3)ncnc21` (stereo not drawn) registered an EC20 in data set [5] of 57 nM. Further, in [7], the dP/dt amounted to 60 nM. The Change in [4] is reported as 1664%. For the same molecule, in data set [8], the response was half-maximal at 204 nM (EC50).
In data set [5], `O[C@@H](CN1CCN(C(c2ccccc2)c2ccccc2)CC1)Cn1cnc2c(-n3cccn3)ncnc21` yielded an EC20 of 18 nM. The figures for the EC50 in [6] and in [8] were 900 nM and 99 nM, respectively. Further, in data set [7], the dP/dt is given as 40 nM. In addition, the Change is listed as 1226% in data set [4] and 540% in [9].
With `OC(CN1CCN(C(c2ccc(Cl)cc2)c2ccc(Cl)cc2)CC1)Cn1cnc2c(-n3cccc3)ncnc21` (stereo not drawn), the Change result in data set [12] was “Insoluble”.
